Here are results for 3 compounds from ChEMBL document CHEMBL1275475, “Potent in vitro activity of tomopenem (CS-023) against methicillin-resistant Staphylococcus aureus and Pseudomonas aeruginosa” (Antimicrob Agents Chemother, 2008).

As usually defined, the MIC is the least concentration at which growth counts as inhibited. Low readings indicate inhibition by little substance, high ones a need for much substance. By IC50 is commonly meant the concentration at which inhibition is half-maximal. A low value points to greater potency. For orientation: MIC50 means the lowest concentration that inhibits either 50% of growth or 50% of the strains tested, depending on the study. Read a low MIC50 as higher susceptibility. By MIC90 is commonly meant the lowest concentration that inhibits either 90% of growth or 90% of the strains tested, depending on the study. Higher therefore signals lower susceptibility.

In experiment [1] the test system is Pseudomonas aeruginosa. Kind of experiment: Antibacterial activity against Pseudomonas aeruginosa COR6 expressing MexC-MexD-OprJ gene by broth microdilution method. Type of experiment: functional. Put shortly: (§1)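 Standard broth microdilution in cation-adjusted Mueller-Hinton broth (25 mg Ca2+ and 12.5 mg Mg2+ per liter), inoculum 4×10^5 CFU/ml, against P. aeruginosa PAO1 or its laboratory mutants with defined resistance mechanisms. MIC was the lowest concentration completely inhibiting […] growth in wells. Determinations were done in duplicate.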
On the technique in general: In broth dilution the organism is exposed to a series of concentrations in liquid medium.

In experiment [2] the test system is Pseudomonas aeruginosa. Kind of experiment: Ratio of MIC for Pseudomonas aeruginosa N045 to MIC for Pseudomonas aeruginosa PAO1. In kind it is functional. A digest of the protocol:
(§2)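 MICs were measured for PAO1-derived resistance mutants and the parent PAO1 by broth microdilution in cation-adjusted Mueller-Hinton broth (25 mg/liter Ca2+, 12.5 mg/liter Mg2+), inoculum 4×10^5 CFU/ml, in duplicate. MIC was the lowest concentration with complete growth inhibition. The ratio is the mutant MIC divided by the PAO1 MIC.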

For experiment [3], the system named is Pseudomonas aeruginosa. Kind of experiment: Antibacterial activity against Pseudomonas aeruginosa N092 expressing MexE-MexF-OprN gene and OprD mutant gene and harboring nfxC mutant gene by broth microdilution method.
The test system of experiment [4] is Pseudomonas aeruginosa. Kind of experiment: Ratio of MIC for Pseudomonas aeruginosa N044 to MIC for Pseudomonas aeruginosa PAO1. In kind it is functional. A digest of the protocol:
as §2

In experiment [5] the test system is Pseudomonas aeruginosa. Kind of experiment: Ratio of MIC for Pseudomonas aeruginosa N043 to MIC for Pseudomonas aeruginosa PAO1. In kind it is functional. Put shortly:
as §2

Experiment [6] concerns Pseudomonas aeruginosa. Kind of experiment: Ratio of MIC for Pseudomonas aeruginosa N092 to MIC for Pseudomonas aeruginosa PAO1. In kind it is functional. Put shortly:
as §2

Experiment [7] relates to Pseudomonas aeruginosa. Kind of experiment: Antibacterial activity against Pseudomonas aeruginosa N091 by broth microdilution method. Type of experiment: functional. A digest of the protocol: as §1
The subject of experiment [8] is Pseudomonas aeruginosa. Kind of experiment: Antibacterial activity against MexA-MexB-OprM-overproducing Pseudomonas aeruginosa OCR1 by broth microdilution method. In kind it is functional. A digest of the protocol:
as §1

In experiment [9] the test system is Pseudomonas aeruginosa. Kind of experiment: Antibacterial activity against Pseudomonas aeruginosa PAO1 by broth microdilution method. In kind it is functional. Put shortly:
as §1

The subject of experiment [10] is Pseudomonas aeruginosa. Kind of experiment: Ratio of MIC for Pseudomonas aeruginosa N041 to MIC for Pseudomonas aeruginosa PAO1. Type of experiment: functional. A digest of the protocol:
as §2

The subject of experiment [11] is Pseudomonas aeruginosa. Kind of experiment: Ratio of MIC for Pseudomonas aeruginosa MR08 to MIC for Pseudomonas aeruginosa PAO1. Type of experiment: functional. Put shortly:
as §2

For experiment [12], the system named is Pseudomonas aeruginosa. Kind of experiment: Ratio of MIC for Pseudomonas aeruginosa COR6 to MIC for Pseudomonas aeruginosa PAO1. Type of experiment: functional. Put shortly: as §2
Experiment [13] has as its system Pseudomonas aeruginosa. Kind of experiment: Antibacterial activity against beta-lactamase and MexA-MexB-OprM-overproducing Pseudomonas aeruginosa N045 by broth microdilution method. In kind it is functional. A digest of the protocol:
(§3)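 Broth microdilution in cation-adjusted Mueller-Hinton broth (25 mg Ca2+ and 12.5 mg Mg2+ per liter), inoculum 4×10^5 CFU/ml. MIC was the lowest concentration completely inhibiting visible growth in wells. European clinical isolates were tested with S. aureus ATCC 29213 and P. aeruginosa ATCC 27853 as quality controls. PAO1-derived mutants were run in duplicate.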

Experiment [14] deals with Pseudomonas aeruginosa. Kind of experiment: Antibacterial activity against beta-lactamase-overproducing Pseudomonas aeruginosa N043 by broth microdilution method. Type of experiment: functional. A digest of the protocol:
as §1

The test system of experiment [15] is Pseudomonas aeruginosa. Kind of experiment: Antibacterial activity against MexA-MexB-OprM-overproducing and OprD-deficient Pseudomonas aeruginosa N041 by broth microdilution method. In kind it is functional. A digest of the protocol:
as §1

Experiment [16] relates to Pseudomonas aeruginosa. Kind of experiment: Antibacterial activity against beta-lactamase-overproducing and OprD-deficient Pseudomonas aeruginosa N044 by broth microdilution method. In kind it is functional. Put shortly:
as §1

Experiment [17] has as its system Pseudomonas aeruginosa. Kind of experiment: Antibacterial activity against OprD-deficient Pseudomonas aeruginosa MR08 by broth microdilution method. Type of experiment: functional. A digest of the protocol:
as §1

For experiment [18], the system named is Pseudomonas aeruginosa. Kind of experiment: Ratio of MIC for Pseudomonas aeruginosa OCR1 to MIC for Pseudomonas aeruginosa PAO1. In kind it is functional. Put shortly: as §2
Experiment [19] concerns Staphylococcus aureus. Kind of experiment: Antibacterial activity against methicillin-resistant Staphylococcus aureus 123-1 expressing PBP 2a by broth microdilution method. In kind it is functional. A digest of the protocol: (§4)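 Standard broth microdilution in cation-adjusted Mueller-Hinton broth (25 mg Ca2+ and 12.5 mg Mg2+ per liter), inoculum 4×10^5 CFU/ml. Isolates were 60 German MRSA clinical strains, and penicillinase-plasmid-cured MRSA 123-1 and 12386-1. QC strain was S. aureus ATCC 29213.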

Experiment [20] concerns the target T1, MecA (Staphylococcus aureus, UniProt Q7DHH4).
T1 sequence (Q7DHH4 whole entry): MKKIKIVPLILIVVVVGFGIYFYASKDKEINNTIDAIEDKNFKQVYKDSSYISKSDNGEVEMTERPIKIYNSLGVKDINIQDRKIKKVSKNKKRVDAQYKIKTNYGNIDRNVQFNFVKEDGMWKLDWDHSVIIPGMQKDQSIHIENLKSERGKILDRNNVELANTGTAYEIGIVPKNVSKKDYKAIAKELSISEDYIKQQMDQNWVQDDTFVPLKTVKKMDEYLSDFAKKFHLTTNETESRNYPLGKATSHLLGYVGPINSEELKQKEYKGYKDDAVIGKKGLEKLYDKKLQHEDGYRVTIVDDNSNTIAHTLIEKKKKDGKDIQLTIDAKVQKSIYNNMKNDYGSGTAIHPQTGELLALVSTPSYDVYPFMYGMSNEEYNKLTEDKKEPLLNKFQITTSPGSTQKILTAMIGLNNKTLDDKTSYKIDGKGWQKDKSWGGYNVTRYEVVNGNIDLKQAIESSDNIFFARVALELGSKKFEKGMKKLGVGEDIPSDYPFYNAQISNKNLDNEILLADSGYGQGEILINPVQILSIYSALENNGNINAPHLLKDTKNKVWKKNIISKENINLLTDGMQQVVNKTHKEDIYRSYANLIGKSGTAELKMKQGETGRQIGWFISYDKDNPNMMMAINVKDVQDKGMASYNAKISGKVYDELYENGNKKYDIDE
Kind of experiment: Binding affinity to PBP2a in methicillin-resistant Staphylococcus aureus 12386-1 by [14C]benzylpenicillin labelled competitive assay. Put shortly:
(§5)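 Competition against [14C]benzylpenicillin. Membranes came from penicillinase-plasmid-cured MRSA lysed with lysostaphin (100 μg/ml), DNase (1 μg/ml) and sonication in 50 mM sodium phosphate, 10 mM MgCl2, pH 7.0. They were collected at 5,000 × g for 10 min, then 100,000 × g for 60 min, at final 8 mg/ml protein. Compound was added for 30 min, then label for 30 min, at 37°C. IC50 for 50% label-binding inhibition to PBP 2a was read by imaging analyzer.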

For experiment [21], the system named is Staphylococcus aureus. Kind of experiment: Antibacterial activity against methicillin-resistant Staphylococcus aureus 12386-1 expressing PBP 2a by broth microdilution method. In kind it is functional. A digest of the protocol:
as §4

In experiment [22] the test system is Pseudomonas aeruginosa. Kind of experiment: Antibacterial activity against Pseudomonas aeruginosa clinical isolates by broth microdilution method. In kind it is functional. Put shortly:
as §3

Experiment [23] has as its system Pseudomonas aeruginosa. Kind of experiment: Antibacterial activity against imipenem-resistant Pseudomonas aeruginosa clinical isolates by broth microdilution method. In kind it is functional. A digest of the protocol: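 Standard broth microdilution in cation-adjusted Mueller-Hinton broth (25 mg Ca2+ and 12.5 mg Mg2+ per liter), inoculum 4×10^5 CFU/ml. MIC is the lowest concentration completely inhibiting […] growth in wells. […] P. aeruginosa ATCC 27853 serves as QC strain.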

The target of experiment [24] is T1, MecA. Kind of experiment: Binding affinity to PBP2a in methicillin-resistant Staphylococcus aureus 123-1 by [14C]benzylpenicillin labelled competitive assay. Put shortly:
as §5

In experiment [25] the test system is Staphylococcus aureus. Kind of experiment: Antibacterial activity against methicillin-resistant Staphylococcus aureus by broth microdilution method. In kind it is functional. A digest of the protocol: as §4

Values after ≈ are worked out from the molar mass of the structure shown.

`NCC[C@H](O)C(=O)N[C@@H]1C[C@H](N)[C@@H](O[C@H]2O[C@H](CN)[C@@H](O)[C@H](O)[C@H]2O)[C@H](O)[C@H]1O[C@H]1O[C@H](CO)[C@@H](O)[C@H](N)[C@H]1O` [AMIKACIN]: the MIC in the experiment on Pseudomonas aeruginosa [1] is 0.5 µg/mL (≈ 0.854 µM); with Pseudomonas aeruginosa [3], 2 µg/mL (≈ 3.42 µM); against Pseudomonas aeruginosa [7], 4 µg/mL (≈ 6.83 µM); in the experiment with Pseudomonas aeruginosa [8] it was 4 µg/mL (≈ 6.83 µM); with Pseudomonas aeruginosa [9], 4 µg/mL (≈ 6.83 µM); against Pseudomonas aeruginosa [13] it was 8 µg/mL (≈ 13.7 µM). Moreover, the minimum inhibitory concentration (MIC) against Pseudomonas aeruginosa [14] came to 8 µg/mL (≈ 13.7 µM); in the experiment with Pseudomonas aeruginosa [15], 4 µg/mL (≈ 6.83 µM); in the experiment on Pseudomonas aeruginosa [16] it was 8 µg/mL (≈ 13.7 µM); in the experiment on Pseudomonas aeruginosa [17] it was 4 µg/mL (≈ 6.83 µM). For the same compound, the Ratio stood at 2 with Pseudomonas aeruginosa [2]; 2 in the experiment on Pseudomonas aeruginosa [4]; 2 with Pseudomonas aeruginosa [5]; 0.5 in the experiment on Pseudomonas aeruginosa [6]; 1 with Pseudomonas aeruginosa [10]; 1 in the experiment with Pseudomonas aeruginosa [11]. Besides, the values for the Ratio in the experiment with Pseudomonas aeruginosa [12] and in the experiment with Pseudomonas aeruginosa [18] were 0.125 and 1, respectively.
Turning to `CC(C)(O/N=C(\C(=O)N[C@@H]1C(=O)N2C(C(=O)[O-])=C(C[n+]3ccccc3)CS[C@H]12)c1csc(N)n1)C(=O)O` [CEFTAZIDIME], the MIC worked out at 1 µg/mL (≈ 1.83 µM) against Pseudomonas aeruginosa [1]; 1 µg/mL (≈ 1.83 µM) against Pseudomonas aeruginosa [3]; 2 µg/mL (≈ 3.66 µM) against Pseudomonas aeruginosa [7]; 8 µg/mL (≈ 14.6 µM) against Pseudomonas aeruginosa [8]; 2 µg/mL (≈ 3.66 µM) against Pseudomonas aeruginosa [9]; 128 µg/mL (≈ 234 µM) against Pseudomonas aeruginosa [13]. The minimal inhibitory concentration (MIC) against Pseudomonas aeruginosa [14] was found to be 128 µg/mL (≈ 234 µM); with Pseudomonas aeruginosa [15], 8 µg/mL (≈ 14.6 µM); with Pseudomonas aeruginosa [16] it was 128 µg/mL (≈ 234 µM); against Pseudomonas aeruginosa [17], 2 µg/mL (≈ 3.66 µM). Besides, the Ratio in the experiment with Pseudomonas aeruginosa [2] was 64; with Pseudomonas aeruginosa [4], 64; in the experiment on Pseudomonas aeruginosa [5], 64; in the experiment with Pseudomonas aeruginosa [6] it was 0.5; with Pseudomonas aeruginosa [10], 4; with Pseudomonas aeruginosa [11], 1. The Ratio in the experiment with Pseudomonas aeruginosa [12] was 0.5; with Pseudomonas aeruginosa [18], 4.
Turning to `C[C@@H](O)[C@H]1C(=O)N2C(C(=O)O)=C(SCCNC=N)C[C@H]12` [IMIPENEM ANHYDROUS], the MIC against Pseudomonas aeruginosa [1] is 0.5 µg/mL (≈ 1.67 µM); against Staphylococcus aureus [19], 32 µg/mL (≈ 107 µM); against Pseudomonas aeruginosa [3], 4 µg/mL (≈ 13.4 µM); in the experiment with Staphylococcus aureus [21], 16 µg/mL (≈ 53.4 µM); against Pseudomonas aeruginosa [7] it was 1 µg/mL (≈ 3.34 µM); in the experiment with Pseudomonas aeruginosa [23], at least 16 µg/mL. Besides, the MIC with Pseudomonas aeruginosa [8] turned out to be 1 µg/mL (≈ 3.34 µM); against Pseudomonas aeruginosa [9], 1 µg/mL (≈ 3.34 µM); in the experiment with Pseudomonas aeruginosa [13] it was 1 µg/mL (≈ 3.34 µM); in the experiment on Pseudomonas aeruginosa [14], 1 µg/mL (≈ 3.34 µM); in the experiment on Pseudomonas aeruginosa [15] it was 8 µg/mL (≈ 26.7 µM); with Pseudomonas aeruginosa [16], 32 µg/mL (≈ 107 µM). The same compound registered an MIC against Pseudomonas aeruginosa [17] of 16 µg/mL (≈ 53.4 µM). Further, the values for the half-maximal inhibitory concentration (IC50) on MecA [20] and on MecA [24] were 254 µM and 568 µM, respectively. The MIC50 against Pseudomonas aeruginosa [22] stood at 2 µg/mL (≈ 6.68 µM); in the experiment on Staphylococcus aureus [25], 4 µg/mL (≈ 13.4 µM). Also, the MIC90 was 32 µg/mL (≈ 107 µM) against Pseudomonas aeruginosa [22] and above 32 µg/mL in the experiment on Staphylococcus aureus [25].
